1 molecule from ChEMBL document CHEMBL1800016, “Novel thiazolidinedione derivatives with anti-obesity effects: dual action as PTP1B inhibitors and PPAR-γ activators” (Bioorg Med Chem Lett, 2010) can be followed below.

The source made the active and inactive calls. The rule behind the calls is not given here. Where only a bound is given, the exact number is not on record here.

Data set [1] concerns the target T1, Tyrosine-protein phosphatase non-receptor type 2 (Homo sapiens, UniProt P17706).
T1 sequence (P17706 whole entry): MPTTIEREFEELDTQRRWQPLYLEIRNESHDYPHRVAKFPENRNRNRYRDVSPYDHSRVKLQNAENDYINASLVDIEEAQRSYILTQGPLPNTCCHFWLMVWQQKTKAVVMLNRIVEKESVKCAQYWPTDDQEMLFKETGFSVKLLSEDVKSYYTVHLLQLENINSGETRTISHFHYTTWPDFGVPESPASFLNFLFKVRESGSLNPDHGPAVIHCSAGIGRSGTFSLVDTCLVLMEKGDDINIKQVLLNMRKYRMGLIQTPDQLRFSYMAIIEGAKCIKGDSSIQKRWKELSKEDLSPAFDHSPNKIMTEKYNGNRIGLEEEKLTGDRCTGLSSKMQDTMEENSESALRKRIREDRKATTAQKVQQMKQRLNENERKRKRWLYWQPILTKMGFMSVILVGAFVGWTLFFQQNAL
Kind of data set: Inhibition of TC-PTP assessed as p-nitrophenol release from pNPP substrate preincubated for 10 mins. Put shortly:
(§1)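 IC50 values against the PTP panel, with enzymes prepared as described in the supplementary material. Values are means ± SD of two or more experiments.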

A short description of data set [2]: Selectivity ratio of IC50 for TC-PTP to IC50 for PTP1B.
Data set [3] concerns Mus musculus. The data set can be described thus: Antiobesity activity in high fat diet-fed diabetic C57BL/6J Jms Slc mouse model assessed as decrease in total cholesterol level in serum at 2.6 mg/day administered with food for 4 weeks. It counts as functional. The gist of the method: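 DIO mice were fed HFD for 8 wk, then HFD containing 0.1% w/w compound (about 2.6 mg/day/mouse) for 4 wk. At the end of feeding, mice were deprived of food overnight. Serum total cholesterol, triglyceride and NEFA were then measured. Values are mean ± SEM.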

Data set [4] in a line: Inhibition of YOP assessed as p-nitrophenol release from pNPP substrate preincubated for 10 mins. The gist of the method:
as §1

Data set [5] concerns the target Tyrosine-protein phosphatase non-receptor type 6 (Homo sapiens, UniProt P29350). Kind of data set: Inhibition of catalytic domain of SHP-1 expressed in Escherichia coli assessed as p-nitrophenol release from pNPP substrate preincubated for 10 mins. The gist of the method: as §1
Data set [6] concerns the target Receptor-type tyrosine-protein phosphatase F (Homo sapiens, UniProt P10586). The data set can be described thus: Inhibition of membrane proximal catalytic domain of LAR-D1 assessed as p-nitrophenol release from pNPP substrate preincubated for 10 mins. Put shortly:
as §1

Data set [7] concerns Mus musculus. The data set can be described thus: Antidiabetic activity in high fat diet-fed diabetic C57BL/6J Jms Slc mouse model assessed as normalization of blood glucose level at 2.6 mg/day administered with food for 4 weeks measured 90 mins after last dose by glucose tolerance test. In kind it is functional, organism-based. The gist of the method: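 Mice were male C57BL/6J Jms Slc, 5 wk old after 1 wk acclimatization. They were fed a 45%-fat HFD for 8 wk, then HFD with compound mixed in (1.0 g/kg diet, about 2.6 mg/day/mouse, 78 mg/day/kg) for 4 wk. Each mouse was fasted 6 h from the start of the light cycle and fasting glucose was measured. Glucose 1.0 g/kg was then given i.p., with readings at 60 and 90 min.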

Data set [8] has as its system Mus musculus. The data set can be described thus: Toxicity in high fat diet-fed diabetic C57BL/6J Jms Slc mouse model assessed as change in weight of lung at 2.6 mg/day administered with food for 4 weeks. In kind it is organism-based. The conditions noted are these: in vivo, po, 672 h. The gist of the method: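 At the end of the 4 wk in-feed dosing (about 2.6 mg/day/mouse in HFD), liver, kidney and lung weights were compared across the lean LFD, HFD control and treated groups.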

For data set [9], the target named is T2, Tyrosine-protein phosphatase 1 (Saccharomyces cerevisiae S288c, UniProt P25044).
T2 sequence (P25044 whole entry): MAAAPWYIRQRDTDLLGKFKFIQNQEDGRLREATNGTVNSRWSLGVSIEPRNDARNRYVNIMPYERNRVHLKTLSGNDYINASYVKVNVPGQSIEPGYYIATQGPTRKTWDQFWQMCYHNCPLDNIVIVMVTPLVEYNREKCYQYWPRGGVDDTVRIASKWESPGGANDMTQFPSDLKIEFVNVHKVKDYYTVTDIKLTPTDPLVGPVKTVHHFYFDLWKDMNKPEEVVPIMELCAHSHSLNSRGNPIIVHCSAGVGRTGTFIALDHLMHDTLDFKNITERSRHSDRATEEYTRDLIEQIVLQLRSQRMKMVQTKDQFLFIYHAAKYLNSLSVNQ
Kind of data set: Inhibition of yeast PTP1 expressed in Escherichia coli assessed as p-nitrophenol release from pNPP substrate preincubated for 10 mins. The gist of the method: as §1

In data set [10] the test system is Mus musculus. Kind of data set: Antiobesity activity in high fat diet-fed diabetic C57BL/6J Jms Slc mouse model assessed as reduction in body weight at 2.6 mg/day administered with food for 4 weeks. It counts as functional. Put shortly: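 DIO male C57BL/6J Jms Slc mice were fed a 45%-fat HFD for 8 wk, then HFD with 0.1% w/w compound in feed (about 2.6 mg/day/mouse) for 4 wk. A 10%-fat LFD lean group ran throughout. Measures were weight gain, feed efficiency (weight gain/kcal ×100), and epididymal and retroperitoneal fat pad weights. n = 8/group; mean ± SEM; one-way ANOVA.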

Sequence of Tyrosine-protein phosphatase non-receptor type 6 (P29350 whole entry, the tested form may be a part): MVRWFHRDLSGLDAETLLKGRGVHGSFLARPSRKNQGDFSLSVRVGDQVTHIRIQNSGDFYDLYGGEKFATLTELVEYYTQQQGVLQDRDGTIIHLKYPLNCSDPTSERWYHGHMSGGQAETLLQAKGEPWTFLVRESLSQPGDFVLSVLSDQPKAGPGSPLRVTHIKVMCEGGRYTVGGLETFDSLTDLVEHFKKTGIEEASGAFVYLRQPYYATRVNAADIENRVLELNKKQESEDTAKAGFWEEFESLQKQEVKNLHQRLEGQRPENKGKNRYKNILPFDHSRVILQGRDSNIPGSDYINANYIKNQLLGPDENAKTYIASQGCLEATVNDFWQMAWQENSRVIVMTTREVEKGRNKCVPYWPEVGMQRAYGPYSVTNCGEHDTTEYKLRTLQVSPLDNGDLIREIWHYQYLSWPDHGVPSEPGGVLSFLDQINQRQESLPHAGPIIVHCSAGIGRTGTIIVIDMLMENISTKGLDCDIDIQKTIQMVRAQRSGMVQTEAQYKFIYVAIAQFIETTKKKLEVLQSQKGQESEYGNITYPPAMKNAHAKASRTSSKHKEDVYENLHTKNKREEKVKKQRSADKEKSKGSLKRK
Sequence of Receptor-type tyrosine-protein phosphatase F (P10586 whole entry, the tested form may be a part): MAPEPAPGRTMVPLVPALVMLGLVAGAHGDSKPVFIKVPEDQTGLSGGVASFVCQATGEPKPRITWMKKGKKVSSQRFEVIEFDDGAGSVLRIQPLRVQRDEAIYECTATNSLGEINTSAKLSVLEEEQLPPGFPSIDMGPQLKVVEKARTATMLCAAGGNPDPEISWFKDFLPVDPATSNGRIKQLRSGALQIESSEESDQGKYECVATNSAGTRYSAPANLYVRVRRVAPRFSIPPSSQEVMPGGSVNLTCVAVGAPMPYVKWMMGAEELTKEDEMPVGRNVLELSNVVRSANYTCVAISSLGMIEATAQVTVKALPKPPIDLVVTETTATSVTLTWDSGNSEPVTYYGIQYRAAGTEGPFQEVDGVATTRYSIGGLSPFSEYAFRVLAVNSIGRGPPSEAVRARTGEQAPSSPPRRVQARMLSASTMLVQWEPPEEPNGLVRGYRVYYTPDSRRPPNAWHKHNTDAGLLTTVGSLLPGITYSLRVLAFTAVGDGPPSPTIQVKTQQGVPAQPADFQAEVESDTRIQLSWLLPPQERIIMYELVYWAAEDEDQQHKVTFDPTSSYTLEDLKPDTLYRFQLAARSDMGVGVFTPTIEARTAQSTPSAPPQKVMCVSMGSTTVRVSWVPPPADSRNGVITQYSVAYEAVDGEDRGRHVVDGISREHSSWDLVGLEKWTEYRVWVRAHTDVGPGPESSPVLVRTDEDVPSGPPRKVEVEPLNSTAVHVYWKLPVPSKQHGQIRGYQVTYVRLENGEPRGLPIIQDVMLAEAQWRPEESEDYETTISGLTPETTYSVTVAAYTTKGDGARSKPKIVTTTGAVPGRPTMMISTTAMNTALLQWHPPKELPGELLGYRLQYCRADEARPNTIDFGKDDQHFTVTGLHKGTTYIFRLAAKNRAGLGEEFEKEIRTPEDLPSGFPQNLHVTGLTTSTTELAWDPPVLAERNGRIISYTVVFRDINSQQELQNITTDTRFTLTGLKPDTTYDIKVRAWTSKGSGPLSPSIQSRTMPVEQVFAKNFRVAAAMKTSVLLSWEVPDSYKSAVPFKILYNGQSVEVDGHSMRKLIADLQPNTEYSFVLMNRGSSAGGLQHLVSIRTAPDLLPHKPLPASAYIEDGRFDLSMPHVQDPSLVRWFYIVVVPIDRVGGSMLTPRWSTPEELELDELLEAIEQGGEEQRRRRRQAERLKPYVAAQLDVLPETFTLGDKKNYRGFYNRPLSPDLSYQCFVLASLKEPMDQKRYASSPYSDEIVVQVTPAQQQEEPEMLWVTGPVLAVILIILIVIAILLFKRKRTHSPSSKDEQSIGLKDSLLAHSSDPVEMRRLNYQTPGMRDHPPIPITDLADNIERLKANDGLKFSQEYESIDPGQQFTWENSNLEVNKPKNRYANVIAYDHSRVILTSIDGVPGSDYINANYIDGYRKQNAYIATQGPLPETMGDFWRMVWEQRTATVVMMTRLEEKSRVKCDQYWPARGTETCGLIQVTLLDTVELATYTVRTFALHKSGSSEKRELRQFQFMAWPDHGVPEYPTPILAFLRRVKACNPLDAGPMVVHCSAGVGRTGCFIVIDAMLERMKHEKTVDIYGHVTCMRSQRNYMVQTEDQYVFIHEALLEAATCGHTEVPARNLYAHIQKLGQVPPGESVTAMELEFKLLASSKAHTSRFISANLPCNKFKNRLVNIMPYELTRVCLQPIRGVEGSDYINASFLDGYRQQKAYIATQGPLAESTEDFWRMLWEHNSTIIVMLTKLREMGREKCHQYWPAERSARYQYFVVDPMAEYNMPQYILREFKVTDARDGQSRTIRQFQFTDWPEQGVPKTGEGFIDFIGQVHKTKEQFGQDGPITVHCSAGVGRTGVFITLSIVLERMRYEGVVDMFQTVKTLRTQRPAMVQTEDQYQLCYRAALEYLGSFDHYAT

`Cc1ccc(S(=O)(=O)Oc2cc(OCc3ccc(C(F)(F)F)cc3)c(/C=C3\SC(=O)NC3=O)cc2Br)cc1`: the IC50 (commonly the concentration at which inhibition is half-maximal) was 19 µM in data set [1]; 3.9 µM in [4]; 3 µM in [5]; more than 100 µM in data set [6]; 12 µM in data set [9]. In addition, in data set [2], the Ratio IC50 is more than 10. Moreover, the Activity was 124 mg/dL in the data set on Mus musculus [3], “Non-toxic” in the data set on Mus musculus [8] and 2 g in the data set on Mus musculus [10]. The result with Mus musculus [7] was Active.
